Laboratory results as given in ChEMBL document CHEMBL4028907, “Semisynthesis and Biological Evaluation of Xanthone Amphiphilics as Selective, Highly Potent Antifungal Agents to Combat Fungal Resistance” (J Med Chem, 2017).
Converted amounts (≈) assume the structure as drawn. The source made the active and inactive calls. The calls are words filed in the database; no cut-off is given here.

Experiments:
Candida albicans [1] = test: Antifungal activity against Candida albicans ATCC 10231 after 24 hrs by two fold serial dilution method; format: functional; conditions: ATCC 10231, 24 h
Procedure, shortened: (§1)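 Candida grown on Sabouraud dextrose agar at 35 °C for 24 h, adjusted to ~5×10^3 CFU/mL. Two-fold dilutions from 100 to 0.78 μg/mL in Sabouraud dextrose broth, incubated at 35 °C for 24 h. MIC is the lowest concentration inhibiting growth by eye and by OD600. CLSI-based with minor modifications.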

Candida albicans [2] = test: Antifungal activity against drug resistant Candida albicans DF2672R after 24 hrs by two fold serial dilution method; format: functional; procedure, shortened: as §1
[3] = Selectivity index, ratio of HC50 for New Zealand white rabbit RBC to MIC for Candida albicans ATCC 10231
Candida albicans [4] = test: Antifungal activity against Candida albicans DF1976R after 24 hrs by two fold serial dilution method; format: functional; procedure, shortened: as §1
Candida albicans [5] = test: Antifungal activity against Candida albicans ATCC90028 after 24 hrs by two fold serial dilution method; format: functional; conditions: ATCC90028, 24 h; procedure, shortened: as §1
Candida albicans [6] = test: Antifungal activity against Candida albicans ATCC24433 after 24 hrs by two fold serial dilution method; format: functional; conditions: ATCC24433, 24 h; procedure, shortened: as §1
Candida albicans [7] = test: Antifungal activity against Candida albicans ATCC11651 after 24 hrs by two fold serial dilution method; format: functional; conditions: ATCC11651, 24 h; procedure, shortened: as §1
Fusarium solani [8] = test: Antifungal activity against Fusarium solani 52628 after 48 hrs by two fold serial dilution method; format: functional; conditions: Fusarium solani, 52628, 48 h
Procedure, shortened: (§2)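 Moulds grown on potato dextrose agar, 30 °C, 4 days; inoculum adjusted to about 5×10^3 CFU/mL. Two-fold serial dilutions in RPMI-1640 broth, 100 to 0.78 μg/mL final, mixed with equal volume of cell suspension; incubated 30 °C, 48 h. MIC = lowest concentration inhibiting growth, judged visually and by OD530.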

Fusarium solani [9] = test: Antifungal activity against Fusarium solani 62877 after 48 hrs by two fold serial dilution method; format: functional; conditions: Fusarium solani, 62877, 48 h; procedure, shortened: as §2
Fusarium solani [10] = test: Antifungal activity against Fusarium solani MYA3636 after 48 hrs by two fold serial dilution method; format: functional; conditions: MYA3636, 48 h; procedure, shortened: as §2
Fusarium solani [11] = test: Antifungal activity against Fusarium solani 46492 after 48 hrs by two fold serial dilution method; format: functional; conditions: Fusarium solani, 46492, 48 h; procedure, shortened: as §2
Aspergillus brasiliensis = test: Antifungal activity against Aspergillus brasiliensis TCC16404 after 48 hrs by two fold serial dilution method; format: functional; conditions: TCC16404, 48 h; procedure, shortened: as §2
Aspergillus flavus [12] = test: Antifungal activity against Aspergillus flavus TCC 204304 after 48 hrs by two fold serial dilution method; format: functional; conditions: TCC 204304, 48 h; procedure, shortened: as §2
Aspergillus flavus [13] = test: Antifungal activity against Aspergillus flavus TCC MYA3631 after 48 hrs by two fold serial dilution method; format: functional; conditions: TCC MYA3631, 48 h; procedure, shortened: as §2
Aspergillus fumigatus [14] = test: Antifungal activity against Aspergillus fumigatus TCC MYA3626 after 48 hrs by two fold serial dilution method; format: functional; conditions: TCC MYA3626, 48 h; procedure, shortened: as §2
Aspergillus fumigatus [15] = test: Antifungal activity against Aspergillus fumigatus TCC 90906 after 48 hrs by two fold serial dilution method; format: functional; conditions: TCC 90906, 48 h; procedure, shortened: as §2
Candida albicans [16] = test: Fungicidal activity against drug resistant Candida albicans DF2672R at 8 times MIC after 24 hrs by time kill assay relative to control; format: functional
Procedure, shortened: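 Cells at 10^5–10^6 CFU/mL exposed to 1×, 2×, 4× or 8× MIC at 35 °C. Samples taken at 0.5, 1, 2, 4, 8 and 24 h, serially diluted in PBS and plated on SDA. CFU counted after 24 h at 35 °C; biological replicates.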

Fusarium oxysporum [17] = test: Antifungal activity against Fusarium oxysporum MYA3461 after 48 hrs by two fold serial dilution method; format: functional; conditions: MYA3461, 48 h; procedure, shortened: as §2
Fusarium oxysporum [18] = test: Antifungal activity against Fusarium oxysporum 64530 after 48 hrs by two fold serial dilution method; format: functional; conditions: Fusarium oxysporum, 64530, 48 h; procedure, shortened: as §2
Candida albicans [19] = test: Antifungal activity against drug resistant Candida albicans DF2672R infected C57BL6 mouse cornea at 5% administered topically for every 20 mins during the first hour and every 1 hr during the next 6 hrs by serial dilution method; format: functional
Procedure, shortened: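 C57BL6 mice aged 7–8 weeks (19–23 g), immunosuppressed with cyclophosphamide 100 mg/kg ip at 4 days and 1 day before infection and on day 1 after. Left cornea scratched under xylazine/ketamine, then 20 μL of ~5×10^7 CFU/mL yeast in PBS applied. Treatment started 1 day later; PBS served as control; four mice per group. Corneal fungal load counted by serial dilution plating on SDA.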

## C[C@@H]1C/C=C/C=C/C=C/C=C/[C@H](O[C@@H]2O[C@H](C)[C@@H](O)[C@H](N)[C@@H]2O)C[C@@H]2O[C@](O)(C[C@@H](O)C[C@H]3O[C@@H]3/C=C/C(=O)O1)C[C@H](O)[C@H]2C(=O)O [NATAMYCIN]
Candida albicans [1]
  MIC: 6.25 µg/mL (≈ 9.39 µM)
Candida albicans [2]
  MIC: 6.25 µg/mL (≈ 9.39 µM)
[3]
  Selectivity Index: 18.1
Candida albicans [4]
  MIC: 6.25 µg/mL (≈ 9.39 µM)
Candida albicans [5]
  MIC: 6.25 µg/mL (≈ 9.39 µM)
Candida albicans [6]
  MIC: 6.25 µg/mL (≈ 9.39 µM)
Candida albicans [7]
  MIC: 6.25 µg/mL (≈ 9.39 µM)
Fusarium solani [8]
  MIC: 6.25 µg/mL (≈ 9.39 µM)
Fusarium solani [9]
  MIC: 25 µg/mL (≈ 37.6 µM)
Fusarium solani [10]
  MIC: 6.25 µg/mL (≈ 9.39 µM)
Fusarium solani [11]
  MIC: 6.25 µg/mL (≈ 9.39 µM)
Aspergillus brasiliensis
  MIC: 6.25 µg/mL (≈ 9.39 µM)
Aspergillus flavus [12]
  MIC: > 50 µg/mL
Aspergillus flavus [13]
  MIC: > 50 µg/mL
Aspergillus fumigatus [14]
  MIC: 6.25 µg/mL (≈ 9.39 µM)
Aspergillus fumigatus [15]
  MIC: 6.25 µg/mL (≈ 9.39 µM)
Candida albicans [16]
  Activity: 99.9%
Fusarium oxysporum [17]
  MIC: 3.13 µg/mL (≈ 4.7 µM)
Fusarium oxysporum [18]
  MIC: 6.25 µg/mL (≈ 9.39 µM)
Candida albicans [19]
  Activity: Active
